Most compounds without a hit are left out; they make up all but 3.9% or so of the library.
FLuc inh counter = Photinus pyralis luciferase inhibition counter-screen; 200,000 compounds, 1.5% hits; P08659; inhibition, % at 10 µM; ATPLite firefly luciferase biochemical luminescence, 10 min;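 active = inhibition above about 50% when tested at 10 µM, limit read from the data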
NF-kB expr up = raises NF-kB expression in human neuronal cells | NF-kB reporter expression; active compounds read high | 190,000 compounds, 1.6% hits | AID 1239 | fold change at 12.5 µM; in the data active = fold change above about 3.3
Rad51 HR inh = blocks human Rad51 in homologous recombination; Q06609; hRad51 DNA strand exchange, fluorescence dequenching; inhibition, % at 10 µM; 200,000 compounds, 0.085% hits; AID 1385;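 active = inhibition above 40% at the single screening dose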;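 also: 0% = DMSO control wells and 100% = blanks with heterologous ssDNA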
Target sequence (Q06609 whole entry, looked up): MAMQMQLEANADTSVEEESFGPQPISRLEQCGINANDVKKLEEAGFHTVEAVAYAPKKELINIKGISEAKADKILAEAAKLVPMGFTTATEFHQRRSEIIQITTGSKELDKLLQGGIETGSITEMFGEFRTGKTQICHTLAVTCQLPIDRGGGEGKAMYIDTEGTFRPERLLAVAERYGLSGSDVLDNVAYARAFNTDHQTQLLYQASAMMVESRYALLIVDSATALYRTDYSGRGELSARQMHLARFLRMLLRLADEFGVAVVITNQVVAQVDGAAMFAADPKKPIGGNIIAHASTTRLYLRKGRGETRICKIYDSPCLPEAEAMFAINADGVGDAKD
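Test system: preformed human Rad51 ssDNA filaments. Compound dosing: single dose, 10 µM final compound. Incubation: filaments 15 min 37 °C, then compound 30 min. Technique: FRET fluorescence dequenching, excitation 485 nm, emission 520 nm. Read-out basis: percent inhibition from fluorescence, normalised to plate control and blank means. Benchmarks: plate controls and plate blanks.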
STAT1 activator = activators of IFN-gamma induced STAT1 signaling. NIH 3T3 STAT1-luciferase reporter, luminescence; 100% = IFN-gamma alone, no compound. activation (% of control), % at 5.5 µM. 200,000 compounds, 2.6% hits;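 active = activation above the screen-wide mean activation plus 3 SD, cut at about 130% in these data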;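 also: raw ratio to IFN-gamma control signal so 100% means no change and 0% no light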
FLuc stim CS = affects firefly luciferase, flagging false hits in luciferase stimulation screens. activation factor at 10 µM. ATPlite luciferase biochemical, luminescence, 10 min; 0 = ATP-free wells, 1 = DMSO control. P08659. AID 1027. 200,000 tested, under 10 active;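 active = luciferase activation factor, scaled between plate controls, of at least 2 with compound at 10 µM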
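Material: luciferase plus luciferin reagent, cell-free. Medium: PBS buffer for ATP. Also added: ATP substrate, dispensed from a 10.24 µM working solution in PBS. Doses: test compounds dosed from 2 mM stocks in 100% DMSO. Incubation: 10 min post-reagent at room temperature. Technique: light output (luminescence). Read-out basis: luminescence gain marking luciferase activators.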
APP 5'UTR act = activates APP 5'UTR luciferase reporter; SH-SY5Y APP 5'UTR luciferase reporter, luminescence; zero percent = DMSO vehicle wells; activation, % at 2 µM; 190,000 compounds, 1% hits;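 active = activation above a set limit, based on mean plus 3 SD of controls, cut at about 140% in these data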
STAT1 activ conf = STAT1 activation, confirmation assay; shares compounds with STAT1 activator; NIH 3T3 STAT1-luciferase reporter, IFN-gamma potentiation, luminescence; 100% = IFN-gamma EC80 alone, no compound; activation (% of control), % at 5.7 µM; 1,200 compounds, 97% hits;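 active = activation above a set limit carried over from the earlier primary STAT1 screen, cut at about 140% in these data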;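 also: simple ratio to median IFN-gamma plus DMSO wells so 0% means no light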
NFkB act = activates NF-kappaB, counter-screen to STAT1 activators; 1,200 compounds, 43% hits; HEK293T NF-kB luciferase reporter, TNF-alpha stimulated, luminescence; 100% = TNF-alpha with vehicle only; activation (% of control), % at 5.7 µM; AID 1306; shares compounds with STAT1 activator;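 active = activation above the mean of solvent-only control wells plus 3 SD, set per campaign, cut at about 130% in these data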;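 also: TNF-alpha given at a submaximal dose yielding about 80% of full reporter signal; values are well signal over median control so 100% means no change and 0% no light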
STAT3 act 2 = human STAT3 activation in STAT1 activator counter-screen. shares compounds with STAT1 activator. U3A cells STAT3-luciferase reporter, IL-6, luminescence; cells lack STAT1; 100 = IL-6 alone, no compound effect. activation (% of control), % at 5.7 µM. 1,200 compounds, 46% hits;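 active = activation above the solvent-only control well mean plus 3 SD, set per plate batch, cut at about 110% in these data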;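 also: 0% = no luminescence and 100% = median IL-6 plus DMSO wells; higher means more STAT3 reporter activation so hits are non-selective activators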
* marks the source's active call; other numbers are inactive results.

How did COc1ccc(OCc2nnc(SCC(=O)c3c(N)n(C)c(=O)n(C)c3=O)n2-c2ccccc2F)cc1 do in these assays?
FLuc inh counter: -1; NF-kB expr up: 1.1; Rad51 HR inh: -4; STAT1 activator: 103; FLuc stim CS: 1; APP 5'UTR act: -11

What do the screens show for `Nc1c(Cl)ncnc1N/N=C/c1ccc2ccccc2n1`?
FLuc inh counter: 72*; NF-kB expr up: 0.41; STAT1 activator: 162*; FLuc stim CS: 0.3; APP 5'UTR act: -66; STAT1 activ conf: 161*; NFkB act: 125; STAT3 act 2: 138*

Results for CC1=Nc2cc(C(=O)O)ccc2Sc2ccc(C)cc21 ?
FLuc inh counter: -6; NF-kB expr up: 0.96; Rad51 HR inh: 7; STAT1 activator: 109; FLuc stim CS: 1.1; APP 5'UTR act: 9

Results for CC(=O)c1cnc(SCc2ccc(Cl)cc2)nc1C ?
FLuc inh counter: -5; NF-kB expr up: 4.7*; Rad51 HR inh: -2; STAT1 activator: 202*; FLuc stim CS: 1.1; APP 5'UTR act: 10; STAT1 activ conf: 172*; NFkB act: 111; STAT3 act 2: 101

How did NNC(=O)c1ccc(CSc2cccc3cccnc23)cc1 do in these assays?
FLuc inh counter: 1; NF-kB expr up: 1.1; Rad51 HR inh: -4; STAT1 activator: 102; FLuc stim CS: 1; APP 5'UTR act: 22

How did CCN(CC)c1ccc(C(=O)Nc2ccccc2)cc1[N+](=O)[O-] do in these assays?
FLuc inh counter: 8; NF-kB expr up: 1.6; Rad51 HR inh: 9; STAT1 activator: 160*; FLuc stim CS: 0.9; APP 5'UTR act: 98; STAT1 activ conf: 163*; NFkB act: 129; STAT3 act 2: 97

Results for CC(/C=C/c1ccccc1)=N\NC(=O)Cn1nc(C)cc1C ?
FLuc inh counter: 2; NF-kB expr up: 1.1; Rad51 HR inh: -2; STAT1 activator: 88; FLuc stim CS: 1; APP 5'UTR act: -8

What do the screens show for `c1cncc(-c2nnc(SCCSc3nnc(-c4cccnc4)o3)o2)c1`?
STAT1 activator: 97; APP 5'UTR act: -7

Results for COc1ccccc1C(=O)OCc1ccc2sc(C)nc2c1 ?
FLuc inh counter: 20; STAT1 activator: 107; FLuc stim CS: 0.8; APP 5'UTR act: 11

What do the screens show for `Cc1cc(C(=O)CN2CCC(C)CC2)c(C)n1-c1ccc(F)cc1`?
FLuc inh counter: 5; NF-kB expr up: 0.74; Rad51 HR inh: -7; STAT1 activator: 157*; FLuc stim CS: 1; APP 5'UTR act: 136*; STAT1 activ conf: 164*; NFkB act: 132; STAT3 act 2: 118*

How did CCC(CC)N=C1NS(=O)(=O)c2cc([N+](=O)[O-])ccc21 do in these assays?
FLuc inh counter: -3; NF-kB expr up: 0.81; Rad51 HR inh: -4; STAT1 activator: 94; FLuc stim CS: 1; APP 5'UTR act: 4

How did Cc1nc(N)sc1-c1csc(NCc2ccccc2)n1 do in these assays?
FLuc inh counter: -2; NF-kB expr up: 1.2; Rad51 HR inh: -6; STAT1 activator: 104; FLuc stim CS: 1; APP 5'UTR act: 11

What do the screens show for `Cc1nc(N)sc1N=Nc1ccc(Br)cc1`?
FLuc inh counter: 12; NF-kB expr up: 7.2*; Rad51 HR inh: 0; STAT1 activator: 158*; FLuc stim CS: 0.9; APP 5'UTR act: 122; STAT1 activ conf: 214*; NFkB act: 162*; STAT3 act 2: 123*

Results for O=C(NCc1ccccn1)C1Nc2ccc(C(F)(F)F)cc2C2C=CCC12 (stereo not drawn) ?
Rad51 HR inh: 10

How did COc1ccc(C2CCCN2C(=S)Nc2cccc(Cl)c2C)cc1OC (stereo not drawn) do in these assays?
FLuc inh counter: -4; NF-kB expr up: 0.81; STAT1 activator: 91; FLuc stim CS: 1; APP 5'UTR act: 4

What do the screens show for `CCOc1ccc(S(=O)(=O)N(C)c2ccc(OCC(=O)Nc3nccs3)cc2)cc1`?
FLuc inh counter: 0; NF-kB expr up: 1.1; Rad51 HR inh: 5; STAT1 activator: 96; FLuc stim CS: 1; APP 5'UTR act: 10

What do the screens show for `CCNc1nc(NCC)nc(-n2nc(C)cc2C)n1`?
FLuc inh counter: -8; NF-kB expr up: 0.71; STAT1 activator: 106; FLuc stim CS: 1.1; APP 5'UTR act: 18

How did Cc1c(C(=O)Nc2ccc(Br)cc2)cnn1C do in these assays?
FLuc inh counter: 6; NF-kB expr up: 2.7; Rad51 HR inh: 6; STAT1 activator: 152*; FLuc stim CS: 0.9; APP 5'UTR act: 32; STAT1 activ conf: 159*; NFkB act: 120; STAT3 act 2: 118*

What do the screens show for `CCCCCCOc1ccc(/C(N)=N/O)cc1`?
FLuc inh counter: 8; NF-kB expr up: 6.8*; Rad51 HR inh: -8; STAT1 activator: 161*; FLuc stim CS: 0.9; APP 5'UTR act: 78; STAT1 activ conf: 157*; NFkB act: 129; STAT3 act 2: 121*

What do the screens show for `CCOc1cc(/C=N/NC(N)=O)cc(Br)c1OCC(=O)Nc1ccccc1C`?
FLuc inh counter: -7; NF-kB expr up: 0.52; Rad51 HR inh: 6; STAT1 activator: 93; FLuc stim CS: 1.1; APP 5'UTR act: 13

What do the screens show for `O=C(NC(=S)Nc1cnc2ccccc2c1)c1ccccc1`?
FLuc inh counter: 10; NF-kB expr up: 4*; Rad51 HR inh: -7; STAT1 activator: 155*; FLuc stim CS: 0.9; APP 5'UTR act: 122; STAT1 activ conf: 186*; NFkB act: 123; STAT3 act 2: 132*

What do the screens show for `COc1ccc(-c2noc(Cc3cccs3)n2)cc1`?
FLuc inh counter: 11; NF-kB expr up: 3.9*; Rad51 HR inh: -3; STAT1 activator: 162*; FLuc stim CS: 0.9; APP 5'UTR act: 96; STAT1 activ conf: 181*; NFkB act: 138*; STAT3 act 2: 104

What do the screens show for `Nc1nc2ccc(-c3nc4ccccc4o3)cc2s1`?
FLuc inh counter: 58*; NF-kB expr up: 10*; Rad51 HR inh: 13; STAT1 activator: 152*; FLuc stim CS: 0.4; APP 5'UTR act: 157*; STAT1 activ conf: 231*; NFkB act: 130; STAT3 act 2: 102

Screens from PubChem.
